Results on 27 molecules are retold here after ChEMBL document CHEMBL3600309, “Structure activity relationship study of burkholdine analogues toward simple antifungal agents” (2015).

What all share (type): functional
Test [1] in a line: Antifungal activity against Candida viswanathii NBRC10321 at 400 ug/ml after 24 hrs by twofold serial dilution method. A digest of the protocol:
(§1)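 Compounds were first screened at a single concentration of 400 against each fungus. MIC values were then determined only for selected compounds.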

The test system of another test is Saccharomyces cerevisiae. Kind of test: Antifungal activity against Saccharomyces cerevisiae X2180-1A after 24 hrs by twofold serial dilution method. A digest of the protocol:
as §1

Another test deals with Aspergillus oryzae. Kind of test: Antifungal activity against Aspergillus oryzae 1-Murasaki-1 after 24 hrs by twofold serial dilution method. The following applies: 1-Murasaki-1, 24 h. A digest of the protocol: as §1

Converted amounts (≈) assume the structure as drawn. The source made the active and inactive calls. No cut-off for these calls is given here. Some results are limits rather than exact numbers.

As to `CCCCCCCCCCCCNC(=O)[C@H](CC(=O)N[C@H](CO)C(=O)N[C@H](Cc1ccc(O)cc1)C(=O)N[C@H](CC(N)=O)C(=O)NCC(=O)O)NC(=O)[C@H](CC(N)=O)NC(=O)[C@H](CO)NC(=O)[C@@H](N)CC(N)=O`, the outcome in test [1] was inactive.

Turning to `CCCCCCCCCCCCCCCCNC(=O)[C@@H]1CC(=O)N[C@H](CO)C(=O)N[C@H](Cc2ccc(O)cc2)C(=O)N[C@H](CC(N)=O)C(=O)NCC(=O)N[C@@H](CC(N)=O)C(=O)N[C@@H](CO)C(=O)N[C@@H](CC(N)=O)C(=O)N1`, the outcome in test [1] was inactive. As a reminder, the MIC is the lowest concentration that inhibits growth of the organism. The low end stands for a more susceptible organism, the high end for a less susceptible organism. For `CCCCCCCCCCCCNC(=O)[C@H]1CC(=O)N[C@H](CO)C(=O)N[C@H](Cc2ccc(O)cc2)C(=O)N[C@H](CC(N)=O)C(=O)NCC(=O)N[C@H](CC(N)=O)C(=O)N[C@H](CO)C(=O)N[C@@H](CC(N)=O)C(=O)N1`, the MIC worked out at 100 µg/mL (≈ 98.1 µM) against Saccharomyces cerevisiae and 200 µg/mL (≈ 196 µM) with Aspergillus oryzae. In test [1], the result was inactive. As for `CCCCCCCCCCCCNC(=O)[C@@H]1CC(=O)N[C@H](CO)C(=O)N[C@H](Cc2ccc(O)cc2)C(=O)N[C@H](CC(N)=O)C(=O)NCC(=O)N[C@@H](CC(N)=O)C(=O)N[C@H](CO)C(=O)N[C@@H](CC(N)=O)C(=O)N1`, the outcome in test [1] was inactive.

Regarding `CCCCCCCCCCCCNC(=O)[C@H](CC(=O)N[C@H](CO)C(=O)O)NC(=O)[C@H](CC(N)=O)NC(=O)[C@H](CO)NC(=O)[C@H](CC(N)=O)NC(=O)CNC(=O)[C@@H](CC(N)=O)NC(=O)[C@H](N)Cc1ccc(O)cc1`, in test [1], the result was inactive.

For the molecule `CCCCCCCCNC(=O)[C@H]1CC(=O)N[C@H](CO)C(=O)N[C@H](Cc2ccc(O)cc2)C(=O)N[C@H](CC(N)=O)C(=O)NCC(=O)N[C@@H](CC(N)=O)C(=O)N[C@@H](CO)C(=O)N[C@@H](CC(N)=O)C(=O)N1`, the outcome in test [1] was inactive.

As for `CCCCCCCCCCCCNC(=O)[C@@H]1CC(=O)N[C@H](CO)C(=O)N[C@H](Cc2ccc(O)cc2)C(=O)N[C@H](CC(N)=O)C(=O)NCC(=O)N[C@@H](CC(N)=O)C(=O)N[C@@H](CO)C(=O)N[C@H](CC(N)=O)C(=O)N1`, the result in test [1] was inactive. For the molecule `CCCCCCCCCCCCNC(=O)[C@H]1CC(=O)N[C@H](CO)C(=O)N[C@H](Cc2ccc(O)cc2)C(=O)N[C@H](CC(N)=O)C(=O)NCC(=O)N[C@@H](CC(N)=O)C(=O)N[C@H](CO)C(=O)N[C@@H](CC(N)=O)C(=O)N1`, the result in test [1] was inactive. `CCCCCCCCCCCCNC(=O)[C@H](CC(=O)N[C@H](CO)C(=O)N[C@H](Cc1ccc(O)cc1)C(=O)N[C@H](CC(N)=O)C(=O)O)NC(=O)[C@H](CC(N)=O)NC(=O)[C@H](CO)NC(=O)[C@H](CC(N)=O)NC(=O)CN`: the result in test [1] was inactive. Regarding `CCCCCCCCCCCCNC(=O)[C@@H]1CC(=O)N[C@H](CO)C(=O)N[C@H](Cc2ccc(O)cc2)C(=O)N[C@H](CC(N)=O)C(=O)NCC(=O)N[C@@H](CC(N)=O)C(=O)N[C@@H](CO)C(=O)N[C@@H](CC(N)=O)C(=O)N1`, the MIC against Saccharomyces cerevisiae came out at 25 µg/mL (≈ 24.5 µM); in the test with Aspergillus oryzae, 50 µg/mL (≈ 49.1 µM). In addition, in test [1], the outcome was inactive. With `CCCCCCCCNC(=O)[C@@H]1CC(=O)N[C@H](CO)C(=O)N[C@H](Cc2ccc(O)cc2)C(=O)N[C@H](CC(N)=O)C(=O)NCC(=O)N[C@@H](CC(N)=O)C(=O)N[C@@H](CO)C(=O)N[C@@H](CC(N)=O)C(=O)N1`, the result in test [1] was inactive.

For the molecule `CCCCCCCCCCCCNC(=O)[C@@H]1CC(=O)N[C@H](CO)C(=O)N[C@H](Cc2ccc(O)cc2)C(=O)N[C@H](CC(N)=O)C(=O)NCC(=O)N[C@H](CC(N)=O)C(=O)N[C@@H](CO)C(=O)N[C@H](CC(N)=O)C(=O)N1`, the result in test [1] was inactive. Same read-out and setting: as for `CCCCCCCCCCCCCCCCNC(=O)[C@H]1CC(=O)N[C@H](CO)C(=O)N[C@H](Cc2ccc(O)cc2)C(=O)N[C@H](CC(N)=O)C(=O)NCC(=O)N[C@@H](CC(N)=O)C(=O)N[C@@H](CO)C(=O)N[C@@H](CC(N)=O)C(=O)N1`, the entry is “inactive”; as for `CCCCCCCCCCCCNC(=O)[C@H](CC(=O)N[C@H](CO)C(=O)N[C@H](Cc1ccc(O)cc1)C(=O)O)NC(=O)[C@H](CC(N)=O)NC(=O)[C@H](CO)NC(=O)[C@H](CC(N)=O)NC(=O)CNC(=O)[C@H](N)CC(N)=O`, “inactive”.

For the molecule `C[C@@H]1[C@H](O)[C@@H](C)/C=C/C=C/C=C/C=C/C=C/C=C/C=C/[C@H](O[C@@H]2O[C@H](C)[C@@H](O)[C@H](N)[C@@H]2O)C[C@@H]2O[C@](O)(C[C@@H](O)C[C@@H](O)[C@H](O)CC[C@@H](O)C[C@@H](O)CC(=O)O[C@H]1C)C[C@H](O)[C@H]2C(=O)O` [AMPHOTERICIN B], in the test with Saccharomyces cerevisiae, the MIC came to 1 µg/mL (≈ 1.08 µM). With `CCCCCCCCCCCCNC(=O)[C@H]1CC(=O)N[C@H](CO)C(=O)N[C@H](Cc2ccc(O)cc2)C(=O)N[C@H](CC(N)=O)C(=O)NCC(=O)N[C@@H](CC(N)=O)C(=O)N[C@@H](CO)C(=O)N[C@H](CC(N)=O)C(=O)N1`, the MIC is greater than 400 µg/mL in the test on Saccharomyces cerevisiae and 200 µg/mL (≈ 196 µM) against Aspergillus oryzae. For the same molecule, in test [1], the outcome was inactive. The matching figures for `CCCCCCCCCCCCNC(=O)[C@H]1CC(=O)N[C@H](CO)C(=O)N[C@H](Cc2ccc(O)cc2)C(=O)N[C@H](CC(N)=O)C(=O)NCC(=O)N[C@H](CC(N)=O)C(=O)N[C@@H](CO)C(=O)N[C@H](CC(N)=O)C(=O)N1`: 400 µg/mL (≈ 392 µM), 200 µg/mL (≈ 196 µM) and “inactive”.

Consider `CCCCCCCCCCCCNC(=O)[C@@H]1CC(=O)N[C@H](CO)C(=O)N[C@H](Cc2ccc(O)cc2)C(=O)N[C@H](CC(N)=O)C(=O)NCC(=O)N[C@H](CC(N)=O)C(=O)N[C@H](CO)C(=O)N[C@H](CC(N)=O)C(=O)N1`, for which the MIC was greater than 400 µg/mL against Saccharomyces cerevisiae and 200 µg/mL (≈ 196 µM) in the test on Aspergillus oryzae. Further, the outcome in test [1] was inactive. The matching figures for `CCCCCCCCCCCCNC(=O)[C@H]1CC(=O)N[C@H](CO)C(=O)N[C@H](Cc2ccc(O)cc2)C(=O)N[C@H](CC(N)=O)C(=O)NCC(=O)N[C@H](CC(N)=O)C(=O)N[C@H](CO)C(=O)N[C@H](CC(N)=O)C(=O)N1`: 100 µg/mL (≈ 98.1 µM), 200 µg/mL (≈ 196 µM) and “inactive”.

With `CCCCCCCCCCCCNC(=O)[C@H]1CC(=O)N[C@H](CO)C(=O)N[C@H](Cc2ccc(O)cc2)C(=O)N[C@H](CC(N)=O)C(=O)NCC(=O)N[C@H](CC(N)=O)C(=O)N[C@@H](CO)C(=O)N[C@@H](CC(N)=O)C(=O)N1`, in test [1], the outcome was inactive. With `CCCCCCCCCCCCNC(=O)[C@H]1CC(=O)N[C@H](CO)C(=O)N[C@H](Cc2ccc(O)cc2)C(=O)N[C@H](CC(N)=O)C(=O)NCC(=O)N[C@@H](CC(N)=O)C(=O)N[C@H](CO)C(=O)N[C@H](CC(N)=O)C(=O)N1`, the MIC against Saccharomyces cerevisiae came to 400 µg/mL (≈ 392 µM); against Aspergillus oryzae, 200 µg/mL (≈ 196 µM). Also, in test [1], the outcome was inactive. Consider `CCCCCCCCCCCCNC(=O)[C@@H]1CC(=O)N[C@H](CO)C(=O)N[C@H](Cc2ccc(O)cc2)C(=O)N[C@H](CC(N)=O)C(=O)NCC(=O)N[C@H](CC(N)=O)C(=O)N[C@H](CO)C(=O)N[C@@H](CC(N)=O)C(=O)N1`, for which the outcome in test [1] was inactive. As to `CCCCCCCCCCCCNC(=O)[C@@H]1CC(=O)N[C@H](CO)C(=O)N[C@H](Cc2ccc(O)cc2)C(=O)N[C@H](CC(N)=O)C(=O)NCC(=O)N[C@H](CC(N)=O)C(=O)N[C@@H](CO)C(=O)N[C@@H](CC(N)=O)C(=O)N1`, the result in test [1] was inactive.

As to `CCCCCCCCCCCCNC(=O)[C@@H]1CC(=O)N[C@H](CO)C(=O)N[C@H](Cc2ccc(O)cc2)C(=O)N[C@H](CC(N)=O)C(=O)NCC(=O)N[C@@H](CC(N)=O)C(=O)N[C@H](CO)C(=O)N[C@H](CC(N)=O)C(=O)N1`, the outcome in test [1] was inactive. Turning to `CCCCCCCCCCCCNC(=O)[C@H]1CC(=O)N[C@H](CO)C(=O)N[C@H](Cc2ccc(O)cc2)C(=O)N[C@H](CC(N)=O)C(=O)NCC(=O)N[C@@H](CC(N)=O)C(=O)N[C@@H](CO)C(=O)N[C@@H](CC(N)=O)C(=O)N1`, the MIC in the test on Saccharomyces cerevisiae and with Aspergillus oryzae was 50 µg/mL (≈ 49.1 µM) in each case. For the same molecule, in test [1], the outcome was inactive.

Turning to `CCCCCCCCCCCCNC(=O)[C@H](CC(=O)N[C@H](CO)C(=O)N[C@H](Cc1ccc(O)cc1)C(=O)N[C@H](CC(N)=O)C(=O)NCC(=O)N[C@@H](CC(N)=O)C(=O)O)NC(=O)[C@H](CC(N)=O)NC(=O)[C@@H](N)CO`, the outcome in test [1] was inactive. The same measure, in the same setting: the value for `CCCCCCCCCCCCNC(=O)[C@H](CC(=O)N[C@H](CO)C(=O)N[C@H](Cc1ccc(O)cc1)C(=O)N[C@H](CC(N)=O)C(=O)NCC(=O)N[C@@H](CC(N)=O)C(=O)N[C@@H](CO)C(=O)O)NC(=O)[C@@H](N)CC(N)=O` was “inactive”.
